Bioassay records as filed in PubChem.
F508del corr: F508del CFTR correction, initial screen, CFBE line, single point. CFBE cells, YFP halide quenching; stimulated with forskolin plus potentiator P3; % fluorescence drop versus neutral controls. activity (quench increase), % at 7.58 µM. 350,000 compounds, 0.36% hits;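 active means mean added fluorescence quench of at least 8% versus neutral control, with both replicates also reaching 8%; inconclusive means only one of the mean or replicate conditions met; inactive means mean below 8% and not both replicates reaching 8%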;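 further: cells transiently co-express mutant CFTR-F508del with the halide-sensitive YFP; corrector assay measuring rescue of mutant channel to the surface after 24 h compound exposure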
FN deposit inh: inhibitors of fibronectin matrix deposition, primary screen, AH1F cells, Alexa488-fibronectin fluorescence, plate reader; AH1F fibroblasts, overnight; inhibition, % at 12.6 µM; 350,000 compounds, 0.086% hits;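 active means mean inhibition across replicates of 30% or more, regardless of how many single replicates reach that level; inconclusive means mean under 30% yet at least half of replicates reach 30%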
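Material: AH1F fibroblast monolayer depositing Alexa488-labelled fibronectin into matrix | Input: 10000 AH1F cells/well | Medium: DMEM plus 2% serum, read in PBS | Reagent: Alexa488-fibronectin, 24 nM final in well | Compound dosing: One dose per compound, pinned | Schedule: 1 h adhesion, overnight exposure | Measured by: Fluorescence at 485 nm excitation, 525 nm emission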
PGC1a acetyl inh: inhibitors of PGC1a acetylation signal, primary screen, cell-based, U2OS, AlphaScreen, inhibitor mode; AlphaScreen anti-acetyl-lysine; with virally co-expressed GCN5 acetyltransferase; inhibition, % at 15.6 µM; 350,000 compounds, 0.17% hits;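 active means every replicate shows inhibition of at least 40%; inconclusive means mean inhibition at least 40% but some replicate below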
XiGFP reactiv: activators of inactive X chromosome reactivation, primary screen, imaging, XiGFP fibroblasts, GFP high-content imaging, set 2 | activation, % at 7.58 µM | XiGFP mouse fibroblasts, % GFP-positive cells imaging, 3 d; cells co-treated with 5-aza-dC sensitizer; scaled so ellipticine positive control = 100% | 360,000 compounds, 0.055% hits | AID 743238, 2013;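 active means mean normalized replicate activation at least 10% and every replicate at or above 10%; inconclusive means only one of the two criteria met; inactive means mean below 10% and not all replicates reach 10%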
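material = 68-5-11 XiGFP fibroblast line | medium = DMEM plus 5-aza-dC sensitizer | schedule = 3 days compound exposure | benchmarks = positive control ellipticine, 6 µM final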
Cneo AK release: Cryptococcus neoformans cell lysis inducers, primary screen, AK release luminescence, single concentration; C. neoformans lysis, adenylate kinase release luminescence, 4 h; normalised: neutral wells 0, clomiphene wells 100; lysis activity, % at 15 µM; 360,000 compounds, 0.2% hits; AID 651654, 2012;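 active means mean lysis activity across replicates of at least 80%, whatever share of replicates individually reach that level; inactive means mean lysis activity below 80%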
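Assay system: C. neoformans cells. Amount: yeast cell density of 5 × 10^6 cells/mL. Technique: AK luminescence. Buffer or medium: YPD. Times: static 4 h at 37 °C with compound, 1 h detection. Dosing: single-point compound dose. Read-out: lysis from increased AK signal.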
DENV2 CPE: inhibitors of DENV2 cytopathic effect, primary screen, cell-based, plate reader, single concentration | DENV2-infected cells, cytopathic effect rescue | CPE inhibition, % at 9.99 µM | 350,000 compounds, 1.7% hits; in the data active means CPE inhibition above about 20%, passing the limit was not always enough; inconclusive means no clear call, values can overlap the other calls; tested in BHK-21 cells
C2C12 COX5a inh: inhibitors of PGC-1a-driven COX5a expression, dose response, cell-based, C2C12 myotubes, RT-qPCR, cherry-picked samples; AID 743461, 2014; shares compounds with PGC1a acetyl inh; maximal activity, %; C2C12 myotubes PGC-1a adenovirus; 45 tested, under 10 active;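 active means fitted dose curve reaching 40% activity at or below the highest valid dose tested; inconclusive means flat fit between 30% and 70%, or an unusable fit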
AID743468: change in PGC-1a target gene PDK4 expression, dose response, C2C12 myotubes, RT-qPCR, cherry-pick. shares compounds with PGC1a acetyl inh. PGC-1a adenovirus, PDK4 mRNA qPCR. PDK4 expression increase, % at 19.5 µM. 45 tested, under 10 active. AID 743468, 2014;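 active means fitted curve reaching a 40% PDK4 expression rise at or below the top valid tested dose; inconclusive means no clear call, values can overlap the other calls; inactive means the rest, including shifts the wrong way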
A number is an active result; i = inactive; ? = inconclusive; nt = no result shown; ! = not active in a repeat. In the library only some 1.9% were active in any assay of this set; here they are far more common.

SMILES	F508del corr	FN deposit inh	PGC1a acetyl inh	XiGFP reactiv	Cneo AK release	DENV2 CPE	C2C12 COX5a inh	AID743468
COc1ccc(N2C(=O)c3ccc(C(=O)OC(C)C)cc3C2=O)cc1	nt	i	i	nt	i	nt	nt	nt
N#Cc1cc(Oc2cccc3cccnc23)c(-n2nnc3ccccc32)cc1C#N	i	nt	i	nt	i	i	i	i
CC1CC(C)CN(C(=O)C2CC(=O)N(c3ccc4c(c3)OCCO4)C2)C1 (stereo not drawn)	i	i	i	i	i	i	nt	nt
C[C@@H]1CCCCO[C@H](CN(C)C)[C@H](C)CN([C@@H](C)CO)C(=O)c2cc(NC(=O)NC3CCCCC3)ccc2O1	i	nt	i	i	nt	nt	nt	nt
CCCC(=O)Nc1ccc2c(c1)OC[C@@H](C)N(C(=O)c1cnccn1)C[C@H](C)[C@@H](OC)CN(C)C2=O	i	i	i	i	i	i	nt	nt
Cc1ccc(S(=O)(=O)N(C)C[C@@H]2Oc3cc(C#Cc4ccncc4)ccc3S(=O)(=O)N([C@@H](C)CO)C[C@H]2C)cc1	i	nt	60	nt	i	i	i	i
C[C@H](CO)N1C[C@H](C)[C@H](CN(C)C(=O)Nc2ccc3c(c2)OCO3)OCCCC[C@H](C)Oc2ccc(NC(=O)c3ccncc3)cc2C1=O	i	i	i	i	i	i	nt	nt
COc1cccc(-c2ccc3c(c2)[C@H]2[C@H](CCN2S(=O)(=O)c2cn(C)cn2)[C@H](CO)N3)c1	i	i	i	i	i	i	nt	nt
O=C1c2cc([N+](=O)[O-])ccc2-c2ncccc21	i	i	nt	i	nt	51	nt	nt
C[C@H](CO)N1C[C@H](C)[C@@H](CN(C)C(=O)CCC(F)(F)F)OCCCC[C@H](C)Oc2ccc(NS(=O)(=O)c3cccs3)cc2C1=O	i	nt	i	i	i	i	nt	nt
Cc1ccc(S(=O)(=O)N(C)C[C@@H]2Oc3c(NC(=O)c4ccc(-c5nccs5)cc4)cccc3C(=O)N([C@@H](C)CO)C[C@@H]2C)cc1	i	nt	i	i	i	i	nt	nt
C[C@H]1CCCCO[C@H](CN(C)C(=O)Nc2ccc(F)cc2)[C@@H](C)CN([C@@H](C)CO)C(=O)c2cc(NC(=O)c3ccncc3)ccc2O1	i	i	i	i	i	i	nt	nt
OC(c1cc(C(F)(F)F)nc2c(C(F)(F)F)cccc12)C1CCCCN1 (stereo not drawn)	i	i	i	i	i	i	i	i
CC1=C/C(=N\OS(=O)(=O)c2ccccc2)C(C)=CC1=O	nt	nt	60	nt	i	nt	nt	nt
